One data set has as its target T1, IRAK4 (Homo sapiens, UniProt Q9NWZ3).
T1 sequence (Q9NWZ3 1-460): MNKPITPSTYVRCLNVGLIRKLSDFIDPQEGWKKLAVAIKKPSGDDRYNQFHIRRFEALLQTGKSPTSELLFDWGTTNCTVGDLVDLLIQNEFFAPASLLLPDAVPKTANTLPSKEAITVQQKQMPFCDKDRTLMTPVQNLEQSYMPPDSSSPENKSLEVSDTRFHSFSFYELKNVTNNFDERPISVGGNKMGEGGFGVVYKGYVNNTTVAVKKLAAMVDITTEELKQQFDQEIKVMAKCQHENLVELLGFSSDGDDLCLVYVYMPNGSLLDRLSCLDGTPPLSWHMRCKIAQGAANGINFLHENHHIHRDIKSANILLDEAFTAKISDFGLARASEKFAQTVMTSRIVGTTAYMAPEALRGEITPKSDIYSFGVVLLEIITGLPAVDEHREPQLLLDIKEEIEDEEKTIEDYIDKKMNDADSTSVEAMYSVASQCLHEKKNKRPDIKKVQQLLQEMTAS
Kind of data set: 33P-ATP filter-binding kinase assay. In kind it is biochemical.

The target of the next data set is PIM1 (Homo sapiens, UniProt P11309). Kind of data set: 33P-ATP filter-binding kinase assay. It is filed as biochemical.
The target of the next data set is PIM2 (Homo sapiens, UniProt Q9P1W9). Description: 33P-ATP filter-binding kinase assay. In kind it is biochemical.
A further data set concerns the target smMLCK (Homo sapiens, UniProt Q15746). Description: 33P-ATP filter-binding kinase assay. It is filed as biochemical.
A further data set has as its target ROCK2 (Rattus norvegicus, UniProt Q62868). Description: 33P-ATP filter-binding kinase assay. It is filed as biochemical, human.
The subject of a further data set is CaMK2. Kind of data set: 33P-ATP filter-binding kinase assay. In kind it is biochemical, human. To be noted: read-out: % activity against kinase, kinome profile. In outline:
(§1)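 Kinome panel of 124 purified protein kinases run by an outside profiling centre using a ³³P-ATP filter-binding assay. Test compound was tested at 10 µM. Read-out is residual % enzyme activity.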

A further data set concerns the target CK1α (Homo sapiens, UniProt P48729). Kind of data set: 33P-ATP filter-binding kinase assay. In kind it is biochemical. To be noted: read-out: % activity against kinase, kinome profile. In outline:
as §1

In the next data set the target is PKN2 (Homo sapiens, UniProt Q16513). Description: 33P-ATP filter-binding kinase assay. To be noted: read-out: % activity against kinase, kinome profile. It is filed as biochemical. In outline: as §1
The target of the next data set is PKA (Homo sapiens, UniProt P17612). Kind of data set: 33P-ATP filter-binding kinase assay. To be noted: read-out: % activity against kinase, kinome profile. It is filed as biochemical. Put shortly:
as §1

A further data set deals with GFP-ZIPK (Homo sapiens, UniProt O43293). Description: FLECS elution from γ-linked ATP Sepharose. In kind it is binding. The following applies: for elution of GFP-ZIPK from ATP Sepharose: titration 0.1−300 µM. Put shortly: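 Full-length ZIPK with N-terminal GFP was expressed in HEK293 cells. Crude lysate was bound to γ-linked ATP Sepharose for 0.5 h at 4 °C (pH 7.5, 60 mM MgCl₂), washed with high- then low-salt buffer, and split into 96-well filter plates. Test compound was added for 10 min at RT, as a 900 µM solution (screen) or 0.1−300 µM (titration), in 10% DMSO. Filtrate fluorescence was read at 485/535 nm. Controls were ATP 2−200 mM (positive) and 10% DMSO (negative). Hits were wells with >5000 counts (2.5 × background), checked by Western blot.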

The subject of data set [1] is human coronary artery smooth muscle cells (CA-VSMC). Description: Phosphorylation in human coronary artery smooth muscle cells. It is filed as cell-based. To be noted: HS38 10 µM, 40 min.
The subject of another data set is aortic SM cells. Description: RLC20 phosphorylation in aortic smooth muscle cells, basal and S1P stimulated. In kind it is cell-based, human. To be noted: 50 µM, 30 min; for relative percent RLC20 phosphorylation, S1P stimulated state: S1P 0.25 µM. In outline:
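A mouse aortic smooth muscle cell line was grown in AmnioMax with 10% FBS at 37 °C and 5% CO₂, then serum-starved for 16 h. Subconfluent cells were given S1P (0.25 µM, 5 min) or left basal. They were then treated with test compound (50 µM) or 0.1% DMSO for 30 min. Cells were lysed in 1% SDS, 300 mM NaCl and 50 mM Tris-HCl pH 7.5. Phospho-RLC20 was measured by Western blot and densitometry.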

The subject of the next data set is rabbit ileum. Description: RLC20 and MYPT1 phosphorylation in Ca2+-sensitized rabbit ileum. To be noted: HS38 50 µM.
The test system of data set [2] is rabbit ileum smooth muscle. Description: Ca2+-independent force development in rabbit ileum after MC-LR. To be noted: pCa 9.0; MC-LR 10 µM.
Data set [3] relates to rat caudal arterial smooth muscle strips. Kind of data set: Calyculin A induced contraction of rat caudal arterial smooth muscle strips. The following applies: 100 µM, calyculin A 0.5 mM; for maximum contractile force: 3 h. In outline: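 Intact rat caudal arterial smooth muscle strips were contracted with calyculin A (0.5 mM, 3 h). This was done in the presence of vehicle (DMSO) or test compound at 100 µM. Maximal force was expressed as percent of an initial reference KCl contraction. Time to reach 50% of maximal contraction after calyculin A was also calculated.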

For data set [4], the system named is rat caudal arterial smooth muscle. Kind of data set: RLC20 phosphorylation in rat caudal arterial smooth muscle. To be noted: 100 µM; 30 min CLa exposure.
A further data set addresses DAPK1 (Homo sapiens, UniProt P53355). Description: KINOMEscan active-site dependent competition binding assay. The following applies: from Kd values.
In the next data set the target is DAPK3 (Homo sapiens, UniProt O43293). The description is as above. The following applies: DAPK3 (ZIPK); from Kd values.

The structures appear in SMILES notation. pIC50: −log10 of the molar value. Where “and” joins values, the source holds several entries; their conditions need not be identical. Equal values may be shown once. Some results are limits rather than exact numbers.

Data on three compounds can be found in paper PMC4445880 (ACS chemical biology, 2013).

Sequence of ROCK2 (Q62868 2-543 limits assumed): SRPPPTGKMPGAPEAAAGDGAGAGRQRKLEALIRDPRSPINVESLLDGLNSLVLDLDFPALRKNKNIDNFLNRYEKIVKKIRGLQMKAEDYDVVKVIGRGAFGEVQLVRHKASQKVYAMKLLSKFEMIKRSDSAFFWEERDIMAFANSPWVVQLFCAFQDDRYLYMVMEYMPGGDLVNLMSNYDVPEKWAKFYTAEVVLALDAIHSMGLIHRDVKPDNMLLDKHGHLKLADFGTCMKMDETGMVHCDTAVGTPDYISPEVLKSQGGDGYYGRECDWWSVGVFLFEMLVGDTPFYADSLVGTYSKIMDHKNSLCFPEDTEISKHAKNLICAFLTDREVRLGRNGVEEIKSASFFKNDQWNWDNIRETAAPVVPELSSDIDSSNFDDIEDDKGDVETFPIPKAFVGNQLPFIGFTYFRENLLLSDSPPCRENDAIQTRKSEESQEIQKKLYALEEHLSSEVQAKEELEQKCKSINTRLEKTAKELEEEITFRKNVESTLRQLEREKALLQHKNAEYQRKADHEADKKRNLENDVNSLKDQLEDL
Sequence of GFP-ZIPK (O43293 whole entry): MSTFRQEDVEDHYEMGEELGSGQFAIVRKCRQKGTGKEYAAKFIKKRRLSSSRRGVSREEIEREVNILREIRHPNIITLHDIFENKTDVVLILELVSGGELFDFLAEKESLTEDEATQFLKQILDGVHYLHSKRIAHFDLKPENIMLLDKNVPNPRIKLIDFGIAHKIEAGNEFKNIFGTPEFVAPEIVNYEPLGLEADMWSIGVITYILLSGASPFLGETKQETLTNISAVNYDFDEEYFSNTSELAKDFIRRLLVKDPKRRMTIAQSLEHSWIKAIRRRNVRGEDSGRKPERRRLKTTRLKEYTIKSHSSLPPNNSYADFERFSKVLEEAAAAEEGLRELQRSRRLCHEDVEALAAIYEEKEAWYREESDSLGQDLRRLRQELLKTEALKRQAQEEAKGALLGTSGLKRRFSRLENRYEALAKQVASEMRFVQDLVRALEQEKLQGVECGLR
Sequence of DAPK3 (O43293 whole entry): as above
Sequence of DAPK1 (P53355 whole entry): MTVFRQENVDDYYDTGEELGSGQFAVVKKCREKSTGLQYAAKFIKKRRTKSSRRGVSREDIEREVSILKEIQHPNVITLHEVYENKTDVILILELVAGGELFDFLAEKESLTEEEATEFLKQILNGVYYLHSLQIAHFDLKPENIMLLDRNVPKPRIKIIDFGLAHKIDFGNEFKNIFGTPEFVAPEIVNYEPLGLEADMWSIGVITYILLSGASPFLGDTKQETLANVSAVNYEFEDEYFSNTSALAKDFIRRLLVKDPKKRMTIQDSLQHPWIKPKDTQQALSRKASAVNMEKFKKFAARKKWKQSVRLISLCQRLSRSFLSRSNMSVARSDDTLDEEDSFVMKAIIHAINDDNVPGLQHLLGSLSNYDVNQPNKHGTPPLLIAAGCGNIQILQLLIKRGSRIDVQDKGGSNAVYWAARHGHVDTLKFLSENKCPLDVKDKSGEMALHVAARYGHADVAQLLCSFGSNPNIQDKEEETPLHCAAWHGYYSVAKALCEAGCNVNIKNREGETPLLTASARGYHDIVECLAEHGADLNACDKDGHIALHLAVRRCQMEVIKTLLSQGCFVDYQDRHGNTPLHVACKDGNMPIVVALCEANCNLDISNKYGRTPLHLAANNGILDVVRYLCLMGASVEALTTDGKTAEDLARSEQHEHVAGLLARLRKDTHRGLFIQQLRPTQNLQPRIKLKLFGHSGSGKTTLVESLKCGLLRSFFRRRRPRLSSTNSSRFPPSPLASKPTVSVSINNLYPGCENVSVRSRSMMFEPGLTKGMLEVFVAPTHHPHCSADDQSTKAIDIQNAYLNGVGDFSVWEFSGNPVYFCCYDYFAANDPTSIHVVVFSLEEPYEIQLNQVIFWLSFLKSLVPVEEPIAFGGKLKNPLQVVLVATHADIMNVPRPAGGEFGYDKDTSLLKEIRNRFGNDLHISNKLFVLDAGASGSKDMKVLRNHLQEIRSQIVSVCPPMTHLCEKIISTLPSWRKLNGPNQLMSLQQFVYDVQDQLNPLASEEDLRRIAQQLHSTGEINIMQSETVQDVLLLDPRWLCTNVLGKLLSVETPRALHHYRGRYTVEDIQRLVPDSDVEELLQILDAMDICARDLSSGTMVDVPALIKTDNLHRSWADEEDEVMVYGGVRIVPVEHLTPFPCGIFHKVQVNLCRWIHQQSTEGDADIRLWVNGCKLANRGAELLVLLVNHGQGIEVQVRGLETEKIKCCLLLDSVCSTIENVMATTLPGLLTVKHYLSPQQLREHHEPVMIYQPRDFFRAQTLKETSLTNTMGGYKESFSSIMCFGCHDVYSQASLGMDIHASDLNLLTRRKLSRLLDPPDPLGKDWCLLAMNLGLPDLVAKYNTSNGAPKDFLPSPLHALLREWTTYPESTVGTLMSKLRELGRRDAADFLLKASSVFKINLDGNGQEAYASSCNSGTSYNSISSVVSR
Sequence of PIM2 (Q9P1W9 whole entry): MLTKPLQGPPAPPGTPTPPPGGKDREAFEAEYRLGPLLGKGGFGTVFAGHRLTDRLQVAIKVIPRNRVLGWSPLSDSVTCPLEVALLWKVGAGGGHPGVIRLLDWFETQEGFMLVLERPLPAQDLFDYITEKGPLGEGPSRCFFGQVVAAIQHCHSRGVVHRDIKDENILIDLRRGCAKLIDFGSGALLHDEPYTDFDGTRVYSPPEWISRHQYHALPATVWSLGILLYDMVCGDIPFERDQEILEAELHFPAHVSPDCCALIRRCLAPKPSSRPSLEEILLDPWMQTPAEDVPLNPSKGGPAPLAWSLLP
Sequence of CK1α (P48729 whole entry): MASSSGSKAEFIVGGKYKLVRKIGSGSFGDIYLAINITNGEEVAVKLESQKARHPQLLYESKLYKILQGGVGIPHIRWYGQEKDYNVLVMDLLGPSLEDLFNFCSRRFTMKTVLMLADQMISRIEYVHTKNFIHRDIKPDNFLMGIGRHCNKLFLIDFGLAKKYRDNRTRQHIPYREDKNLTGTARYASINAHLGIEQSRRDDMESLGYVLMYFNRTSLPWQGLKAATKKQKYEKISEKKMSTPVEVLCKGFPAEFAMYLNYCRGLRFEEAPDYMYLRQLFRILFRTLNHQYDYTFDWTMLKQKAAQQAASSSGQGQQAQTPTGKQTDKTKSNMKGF
Sequence of smMLCK (Q15746 1464-1719 limits assumed): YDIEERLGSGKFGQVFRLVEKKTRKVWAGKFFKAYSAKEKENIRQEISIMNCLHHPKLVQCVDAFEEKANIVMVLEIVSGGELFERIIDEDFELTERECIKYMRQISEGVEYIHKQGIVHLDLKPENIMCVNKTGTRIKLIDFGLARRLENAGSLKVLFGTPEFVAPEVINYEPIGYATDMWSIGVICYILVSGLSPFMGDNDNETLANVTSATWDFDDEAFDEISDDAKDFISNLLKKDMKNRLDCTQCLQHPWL
Sequence of PKN2 (Q16513 whole entry): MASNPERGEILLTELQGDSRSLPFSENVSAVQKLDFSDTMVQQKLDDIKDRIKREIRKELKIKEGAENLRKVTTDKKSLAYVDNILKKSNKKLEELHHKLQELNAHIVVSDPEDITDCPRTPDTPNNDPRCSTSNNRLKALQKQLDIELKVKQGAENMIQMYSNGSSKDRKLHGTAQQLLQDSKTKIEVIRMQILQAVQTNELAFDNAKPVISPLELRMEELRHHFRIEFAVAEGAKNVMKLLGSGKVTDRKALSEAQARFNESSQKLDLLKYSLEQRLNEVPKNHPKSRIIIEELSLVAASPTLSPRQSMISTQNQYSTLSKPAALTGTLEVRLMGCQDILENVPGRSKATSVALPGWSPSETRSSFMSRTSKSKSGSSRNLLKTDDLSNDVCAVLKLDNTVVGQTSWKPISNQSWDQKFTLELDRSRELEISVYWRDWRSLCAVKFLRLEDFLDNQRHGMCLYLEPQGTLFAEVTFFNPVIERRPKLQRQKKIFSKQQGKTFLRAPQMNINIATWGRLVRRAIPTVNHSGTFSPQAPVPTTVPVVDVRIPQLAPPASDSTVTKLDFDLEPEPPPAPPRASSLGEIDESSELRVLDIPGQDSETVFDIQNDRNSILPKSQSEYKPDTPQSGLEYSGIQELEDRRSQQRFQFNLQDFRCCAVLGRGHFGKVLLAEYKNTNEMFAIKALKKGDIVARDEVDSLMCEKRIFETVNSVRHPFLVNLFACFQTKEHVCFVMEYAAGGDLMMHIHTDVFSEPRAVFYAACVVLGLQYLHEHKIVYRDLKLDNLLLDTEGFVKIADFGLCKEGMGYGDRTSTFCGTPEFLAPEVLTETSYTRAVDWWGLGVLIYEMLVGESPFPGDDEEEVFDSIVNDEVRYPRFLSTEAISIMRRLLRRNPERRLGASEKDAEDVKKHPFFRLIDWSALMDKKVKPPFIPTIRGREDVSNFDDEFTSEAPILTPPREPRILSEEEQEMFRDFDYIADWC
Sequence of PIM1 (P11309 whole entry): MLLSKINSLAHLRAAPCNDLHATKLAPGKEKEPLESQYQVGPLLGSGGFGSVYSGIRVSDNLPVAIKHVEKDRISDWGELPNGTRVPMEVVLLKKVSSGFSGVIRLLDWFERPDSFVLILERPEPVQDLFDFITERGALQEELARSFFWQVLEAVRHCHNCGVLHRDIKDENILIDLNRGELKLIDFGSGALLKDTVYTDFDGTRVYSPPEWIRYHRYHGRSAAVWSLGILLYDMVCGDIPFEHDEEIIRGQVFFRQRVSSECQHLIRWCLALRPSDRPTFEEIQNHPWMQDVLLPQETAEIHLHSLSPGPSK

As to `CC(Sc1nc2c(cnn2-c2cccc(Cl)c2)c(=O)[nH]1)C(N)=O` (stereo not shown) [HS38, 2-((1-(3-chlorophenyl)-4-oxo-4,5-dihydro-1H-pyrazolo[3,4-d]pyrimidin-6-yl)thio)propanamide], the “fold less potent than against DAPK1 and PIM3” value at IRAK4 was ~ 10 fold; at PIM1, ~ 10 fold; at PIM2 it was ~ 100 fold; at smMLCK it was ~ 100 fold. Besides, the pIC50 at ROCK2 is < 3.70. In addition, the “activity against ROCK2” value at ROCK2 (ROCK2, duplicate validation) is “completely inactive”. Moreover, the inhibition at ROCK2 (read-out: % activity against kinase, ROCK2, kinome profile) was < 10%; in the data set on CaMK2, < 10%; at CK1α, < 10%; on PKN2 it was < 10%; on PKA, < 10%. At GFP-ZIPK (FLECS screen, elution of GFP-ZIPK, drug candidate 900 µM solution), the “increase in fluorescence above background” value was > 4 fold. The “elution of GFP-ZIPK from ATP Sepharose” value on GFP-ZIPK is on record as “produced a sigmoidal curve”. In data set [1], the “phosphorylation state of Par-4” value was “not significantly affected”. Besides, the “phosphorylation state of T855 of MYPT1” value in [1] is given as “not significantly affected”. For the same compound, the “decrease in RLC20 phosphorylation” value in data set [1] (serum-free and 5% FBS conditions) was 21−23%. Further, the “relative percent RLC20 phosphorylation, basal (unstimulated) state” value with aortic SM cells is recorded as “significantly decreased”. Also, the “relative percent RLC20 phosphorylation, S1P stimulated state” value in the data set with aortic SM cells is on record as “significantly decreased”. For the same compound, in the data set with rabbit ileum, the “MYPT1 Thr696 phosphorylation level” value is “significantly reduced”. Further, in the data set on rabbit ileum, the RLC20 phosphorylation level entry is “significantly reduced”. Also, the “lag time to the onset of force” value in data set [2] was “increased”. In addition, the “rate of force development (t1/2)” value in data set [2] is given as “increased”. The “time required to reach 50% of maximal contraction (t1/2 max)” value in data set [3] was “more than doubled”. Moreover, the maximum contractile force result in [3] is “without significantly affecting”. Moreover, in data set [4], the RLC20 phosphorylation result is on record as “significant reduction”.

Take `O=c1[nH]c(SCCO)nc2c1cnn2-c1cccc(Cl)c1` [HS43, 1-(3-Chlorophenyl)-6-((2-hydroxyethyl)thio)-1,5-dihydro-4H-pyrazolo[3,4-d]pyrimidin-4-one]: the “fold less potent than HS38” value on DAPK1 is listed as ~ 5 fold. Also, the “fold less potent than HS38 / lower affinity” value at DAPK3 is 5 fold and ~ 5 fold. Also, at GFP-ZIPK, the “elution of GFP-ZIPK from ATP Sepharose” value is “eluted far less GFP-ZIPK”. Further, in the data set on aortic SM cells, the “relative percent RLC20 phosphorylation, basal (unstimulated) state” value is listed as “did not significantly affect” and the “relative percent RLC20 phosphorylation, S1P stimulated state” value is “did not significantly affect”. Also, in data set [3], the “time required to reach 50% of maximal contraction (t1/2 max)” value is listed as “did not significantly affect” and the maximum contractile force result is given as “did not significantly affect”. In addition, in data set [4], the RLC20 phosphorylation result was “did not affect”.

`O=S(=O)(c1cccc2c(I)cccc12)N1CCCNCC1` [ML-7, reference compound]: the “elution of GFP-ZIPK from ATP Sepharose” value at GFP-ZIPK is “failed to elute GFP-ZIPK”.
